Source: ChEMBL document CHEMBL1909512, “Indolin-2-one p38α inhibitors III: bioisosteric amide replacement” (Bioorg Med Chem Lett, 2011)
pIC50: −log10 of the molar value.

Experiments:
[1] = target: Mitogen-activated protein kinase 14 (Homo sapiens, UniProt Q16539)
[2] = Metabolic stability in human liver microsomes assessed as compound turnover at 5 uM after 30 mins in presence of NADPH; format: ADME, Microsome; settings: read-out: Drug metabolism
[3] = Mean residence time in rat at 1 mg/kg, iv; format: ADME, organism-based; parameters: dose 1 mg/kg, route intravenous; settings: in vivo
[4] = system: Blood; test: Inhibition of LPS-induced TNFalpha release in human whole blood after 24 hrs by ELISA; format: functional, tissue-based
[5] = AUC (0 to infinity) in rat at 1 mg/kg, iv; format: ADME, organism-based; parameters: time infinity, dose 1 mg/kg, route intravenous; settings: plasma
[6] = system: Liver microsomes; test: Metabolic stability in human liver microsomes assessed as compound turnover at 5 uM after 30 mins in absence of NADPH; format: ADME, Microsome; settings: 0.5 h
[7] = Clearance in rat at 1 mg/kg, iv; format: ADME, organism-based; parameters: dose 1 mg/kg, route intravenous; settings: in vivo
[8] = Apparent passive permeability from basolateral to apical side of the human Caco2 cells at 12.5 uM; format: ADME, cell-based; settings: Caco-2
Method in brief: (§1)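 Passive permeability across Caco-2 monolayer measured with 12.5 µM test compound in both directions (apical-to-basal and basal-to-apical); Papp reported in 10^-6 cm/s.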

[9] = Cmax in rat at 1 mg/kg, iv; format: ADME, organism-based; parameters: dose 1 mg/kg, route intravenous; settings: in vivo
[10] = Metabolic stability in rat liver microsomes assessed as compound turnover at 5 uM after 30 mins in presence of NADPH; format: ADME, Microsome; settings: read-out: Drug metabolism
Method in brief: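 5 µM test compound incubated with rat or human hepatic microsomes (1 mg/mL) plus NADPH for 30 min at 37 °C; result given as % turnover.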

[11] = system: CHO; test: Cytotoxicity against CHO cells; format: cell-based; settings: Cricetulus griseus
[12] = Oral bioavailability in rat at 10 mg/kg; format: ADME, organism-based; settings: in vivo
[13] = Apparent passive permeability from apical to basolateral side of the human Caco2 cells at 12.5 uM; format: ADME, cell-based; settings: Caco-2
Method in brief: as §1

[14] = AUC (0 to infinity) in rat at 10 mg/kg, po; format: ADME, organism-based; parameters: time infinity, dose 10 mg/kg, route oral; settings: plasma
[15] = Volume of distribution at steady state in rat at 1 mg/kg, iv; format: ADME, organism-based; parameters: dose 1 mg/kg, route intravenous; settings: in vivo, read-out: Vdss
[16] = Half life in rat at 1 mg/kg, iv; format: ADME, organism-based; parameters: dose 1 mg/kg, route intravenous; settings: in vivo
[17] = Cmax in rat at 10 mg/kg, po; format: ADME, organism-based; parameters: dose 10 mg/kg, route oral; settings: in vivo
[18] = system: Liver microsomes; test: Metabolic stability in rat liver microsomes in absence of NADPH; format: ADME, Microsome
[19] = system: Liver microsomes; test: Metabolic stability in human liver microsomes in absence of NADPH; format: ADME, Microsome
[20] = system: CHO; test: Cytotoxicity against CHO cells at 200 uM; format: cell-based, Cricetulus griseus; settings: chinese hamster
[21] = target: hERG (Homo sapiens, UniProt Q12809); test: Inhibition of human ERG expressed in HEK293 cells at 10 uM; format: cell-based; settings: HEK293 cells that express hERG
[22] = target: T1, 5-hydroxytryptamine receptor 1B (Homo sapiens, UniProt P28222); settings: 10 uM
[23] = target: T2, High affinity nerve growth factor receptor (Homo sapiens, UniProt P04629); test: Inhibition of human TrkA
Target sequence in this assay (P04629 whole entry): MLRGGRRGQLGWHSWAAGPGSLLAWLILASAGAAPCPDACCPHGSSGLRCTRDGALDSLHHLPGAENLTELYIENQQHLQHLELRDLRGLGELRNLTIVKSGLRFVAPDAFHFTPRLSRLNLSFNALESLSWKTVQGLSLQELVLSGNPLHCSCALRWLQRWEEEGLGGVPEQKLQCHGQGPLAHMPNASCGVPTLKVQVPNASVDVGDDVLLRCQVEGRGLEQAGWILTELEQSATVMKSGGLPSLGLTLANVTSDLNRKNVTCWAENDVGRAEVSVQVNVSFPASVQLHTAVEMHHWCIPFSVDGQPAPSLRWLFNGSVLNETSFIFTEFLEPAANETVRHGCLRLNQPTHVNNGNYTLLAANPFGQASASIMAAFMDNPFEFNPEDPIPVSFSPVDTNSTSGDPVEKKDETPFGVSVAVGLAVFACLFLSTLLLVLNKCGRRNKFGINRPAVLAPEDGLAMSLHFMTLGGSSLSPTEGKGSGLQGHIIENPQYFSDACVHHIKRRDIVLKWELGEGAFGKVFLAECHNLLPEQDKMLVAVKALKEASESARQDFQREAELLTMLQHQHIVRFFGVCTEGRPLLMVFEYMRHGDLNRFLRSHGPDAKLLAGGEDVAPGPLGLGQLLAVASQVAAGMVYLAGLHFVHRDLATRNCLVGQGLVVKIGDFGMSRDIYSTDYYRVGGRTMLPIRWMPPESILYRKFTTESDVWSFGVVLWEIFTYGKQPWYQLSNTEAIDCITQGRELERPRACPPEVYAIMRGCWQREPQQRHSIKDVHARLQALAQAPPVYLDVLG

[24] = target: T1, 5-hydroxytryptamine receptor 1B; test: Inhibition of 5-HT1B
[25] = system: Rattus norvegicus; test: Antiinflammatory activity in rat assessed as inhibition of LPS-induced TNFalpha production plasma administered orally 1 hr prior to LPS challenge measured after 1.5 hrs by ELISA; format: functional
[26] = target: Cytochrome P450 2D6 (Homo sapiens, UniProt P10635); test: Inhibition of human CYP2D6; format: ADME
[27] = target: Cytochrome P450 3A4 (Homo sapiens, UniProt P08684); test: Inhibition of human CYP3A4; format: ADME
[28] = target: T3, RAF proto-oncogene serine/threonine-protein kinase (Homo sapiens, UniProt P04049); settings: 10 uM
[29] = target: T4, Cytochrome P450 1A2 (Homo sapiens, UniProt P05177); test: Inhibition of human CYP1A2; format: ADME
T4 sequence (P05177 whole entry): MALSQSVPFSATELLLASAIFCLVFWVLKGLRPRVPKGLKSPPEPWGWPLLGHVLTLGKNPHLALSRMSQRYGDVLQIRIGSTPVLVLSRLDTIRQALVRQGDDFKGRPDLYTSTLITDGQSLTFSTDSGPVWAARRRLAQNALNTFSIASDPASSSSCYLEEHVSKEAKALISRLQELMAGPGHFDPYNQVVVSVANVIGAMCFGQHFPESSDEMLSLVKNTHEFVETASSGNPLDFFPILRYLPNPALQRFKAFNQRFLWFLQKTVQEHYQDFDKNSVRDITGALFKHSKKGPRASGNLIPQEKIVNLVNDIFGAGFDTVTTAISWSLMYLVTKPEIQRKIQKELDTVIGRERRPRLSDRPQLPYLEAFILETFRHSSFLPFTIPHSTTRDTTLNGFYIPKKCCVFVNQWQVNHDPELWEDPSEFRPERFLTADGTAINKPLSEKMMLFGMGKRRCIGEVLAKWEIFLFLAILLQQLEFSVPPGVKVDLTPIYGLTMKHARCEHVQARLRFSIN

[30] = target: T3, RAF proto-oncogene serine/threonine-protein kinase; test: Inhibition of cRaf
[31] = target: Cytochrome P450 2C9 (Homo sapiens, UniProt P11712); test: Inhibition of human CYP2C9; format: ADME
[32] = target: Cytochrome P450 2C19 (Homo sapiens, UniProt P33261); test: Inhibition of human CYP2C19; format: ADME
[33] = target: T2, High affinity nerve growth factor receptor; settings: 10 uM
[34] = system: CHO; test: Cytotoxicity against CHO cells at 100 uM; format: cell-based, Cricetulus griseus; settings: chinese hamster

Mitogen-activated protein kinase 14, sequence (Q16539 whole entry): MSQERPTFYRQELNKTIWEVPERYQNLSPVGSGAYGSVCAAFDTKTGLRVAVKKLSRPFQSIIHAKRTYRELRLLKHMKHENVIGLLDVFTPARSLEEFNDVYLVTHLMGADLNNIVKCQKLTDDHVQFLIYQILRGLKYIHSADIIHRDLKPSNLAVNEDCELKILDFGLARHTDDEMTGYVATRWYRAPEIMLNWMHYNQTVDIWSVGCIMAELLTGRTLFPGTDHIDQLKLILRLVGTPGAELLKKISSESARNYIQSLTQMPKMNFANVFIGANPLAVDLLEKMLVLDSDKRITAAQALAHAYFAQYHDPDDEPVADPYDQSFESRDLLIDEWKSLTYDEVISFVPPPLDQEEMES
T3 sequence (P04049 whole entry): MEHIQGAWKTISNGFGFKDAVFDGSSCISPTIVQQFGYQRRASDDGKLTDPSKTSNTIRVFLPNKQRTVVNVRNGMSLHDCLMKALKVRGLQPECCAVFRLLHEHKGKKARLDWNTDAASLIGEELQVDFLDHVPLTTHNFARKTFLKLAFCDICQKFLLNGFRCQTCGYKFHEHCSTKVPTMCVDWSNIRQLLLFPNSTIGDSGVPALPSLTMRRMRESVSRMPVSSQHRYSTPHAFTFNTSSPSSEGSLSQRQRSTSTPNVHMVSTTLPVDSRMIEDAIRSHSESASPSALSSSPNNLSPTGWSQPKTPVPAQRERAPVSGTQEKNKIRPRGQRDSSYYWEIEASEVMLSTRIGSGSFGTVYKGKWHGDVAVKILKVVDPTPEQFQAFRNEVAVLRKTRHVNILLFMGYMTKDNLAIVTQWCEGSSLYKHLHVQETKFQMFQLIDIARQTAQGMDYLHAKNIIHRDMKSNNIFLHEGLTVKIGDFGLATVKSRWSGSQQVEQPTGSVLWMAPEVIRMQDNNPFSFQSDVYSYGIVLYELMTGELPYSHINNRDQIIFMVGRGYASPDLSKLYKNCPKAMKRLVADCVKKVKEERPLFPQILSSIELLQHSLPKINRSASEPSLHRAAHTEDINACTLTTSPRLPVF
T1 sequence (P28222 whole entry): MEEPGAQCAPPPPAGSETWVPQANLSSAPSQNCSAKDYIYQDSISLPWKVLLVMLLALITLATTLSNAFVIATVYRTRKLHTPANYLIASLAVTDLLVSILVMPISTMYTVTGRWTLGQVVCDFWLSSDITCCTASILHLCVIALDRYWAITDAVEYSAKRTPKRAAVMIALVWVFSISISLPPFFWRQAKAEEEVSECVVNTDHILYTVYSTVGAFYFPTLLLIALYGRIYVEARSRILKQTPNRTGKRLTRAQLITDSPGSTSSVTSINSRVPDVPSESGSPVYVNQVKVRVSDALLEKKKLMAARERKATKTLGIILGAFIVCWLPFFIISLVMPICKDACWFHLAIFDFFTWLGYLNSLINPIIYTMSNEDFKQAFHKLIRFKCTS
Cytochrome P450 3A4, sequence (P08684 whole entry): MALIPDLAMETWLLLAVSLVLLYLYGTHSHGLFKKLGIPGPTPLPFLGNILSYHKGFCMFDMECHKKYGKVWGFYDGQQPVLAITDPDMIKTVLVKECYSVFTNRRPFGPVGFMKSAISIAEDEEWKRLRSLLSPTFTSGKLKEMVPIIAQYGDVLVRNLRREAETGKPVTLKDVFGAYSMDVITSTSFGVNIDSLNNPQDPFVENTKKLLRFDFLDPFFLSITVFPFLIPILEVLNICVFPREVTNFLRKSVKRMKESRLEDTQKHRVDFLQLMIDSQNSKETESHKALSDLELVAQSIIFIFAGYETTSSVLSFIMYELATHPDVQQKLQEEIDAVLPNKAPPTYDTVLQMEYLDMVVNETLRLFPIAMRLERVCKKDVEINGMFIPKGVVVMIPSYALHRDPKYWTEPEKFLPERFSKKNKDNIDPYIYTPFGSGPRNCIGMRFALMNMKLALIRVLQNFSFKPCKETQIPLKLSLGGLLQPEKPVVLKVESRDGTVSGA
hERG, sequence (Q12809 whole entry): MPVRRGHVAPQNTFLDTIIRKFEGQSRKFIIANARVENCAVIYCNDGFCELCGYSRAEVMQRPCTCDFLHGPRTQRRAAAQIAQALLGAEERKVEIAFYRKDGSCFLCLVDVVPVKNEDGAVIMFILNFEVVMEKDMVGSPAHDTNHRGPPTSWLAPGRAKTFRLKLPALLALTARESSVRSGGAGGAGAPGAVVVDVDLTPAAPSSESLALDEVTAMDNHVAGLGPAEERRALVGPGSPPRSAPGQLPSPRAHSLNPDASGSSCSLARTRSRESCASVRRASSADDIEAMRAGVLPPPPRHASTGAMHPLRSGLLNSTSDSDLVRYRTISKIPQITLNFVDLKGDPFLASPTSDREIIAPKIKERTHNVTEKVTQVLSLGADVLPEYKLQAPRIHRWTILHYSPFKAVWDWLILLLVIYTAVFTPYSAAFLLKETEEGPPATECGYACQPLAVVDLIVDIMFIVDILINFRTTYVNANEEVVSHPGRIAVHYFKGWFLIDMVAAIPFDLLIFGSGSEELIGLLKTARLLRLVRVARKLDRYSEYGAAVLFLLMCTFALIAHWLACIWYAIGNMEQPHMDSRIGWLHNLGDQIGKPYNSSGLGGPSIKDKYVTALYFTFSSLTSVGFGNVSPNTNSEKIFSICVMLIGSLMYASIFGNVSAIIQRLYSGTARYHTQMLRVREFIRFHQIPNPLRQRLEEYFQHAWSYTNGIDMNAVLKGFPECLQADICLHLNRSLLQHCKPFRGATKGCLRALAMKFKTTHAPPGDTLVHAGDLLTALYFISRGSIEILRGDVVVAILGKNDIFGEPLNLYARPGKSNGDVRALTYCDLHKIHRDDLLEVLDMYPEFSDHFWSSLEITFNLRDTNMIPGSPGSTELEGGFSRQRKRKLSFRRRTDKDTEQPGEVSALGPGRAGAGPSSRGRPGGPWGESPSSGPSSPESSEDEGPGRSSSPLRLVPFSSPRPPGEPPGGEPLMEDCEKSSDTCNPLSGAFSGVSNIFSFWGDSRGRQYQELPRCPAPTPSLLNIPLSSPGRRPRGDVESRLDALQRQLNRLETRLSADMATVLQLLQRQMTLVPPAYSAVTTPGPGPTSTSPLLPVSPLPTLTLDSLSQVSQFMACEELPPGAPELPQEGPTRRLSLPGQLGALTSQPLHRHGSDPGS
Cytochrome P450 2D6, sequence (P10635 whole entry): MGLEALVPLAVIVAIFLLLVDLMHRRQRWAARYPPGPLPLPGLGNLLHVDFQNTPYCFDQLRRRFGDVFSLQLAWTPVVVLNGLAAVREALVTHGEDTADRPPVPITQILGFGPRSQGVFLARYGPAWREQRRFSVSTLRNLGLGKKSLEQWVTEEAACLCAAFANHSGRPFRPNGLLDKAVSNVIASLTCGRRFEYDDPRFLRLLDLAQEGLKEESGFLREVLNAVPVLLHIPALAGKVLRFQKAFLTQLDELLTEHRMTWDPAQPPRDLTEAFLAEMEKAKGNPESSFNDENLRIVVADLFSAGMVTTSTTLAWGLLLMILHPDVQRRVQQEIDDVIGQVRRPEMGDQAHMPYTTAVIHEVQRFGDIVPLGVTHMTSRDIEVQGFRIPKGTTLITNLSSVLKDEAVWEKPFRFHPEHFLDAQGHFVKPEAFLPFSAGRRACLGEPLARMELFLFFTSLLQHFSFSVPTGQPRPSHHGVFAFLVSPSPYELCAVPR
Cytochrome P450 2C9, sequence (P11712 whole entry): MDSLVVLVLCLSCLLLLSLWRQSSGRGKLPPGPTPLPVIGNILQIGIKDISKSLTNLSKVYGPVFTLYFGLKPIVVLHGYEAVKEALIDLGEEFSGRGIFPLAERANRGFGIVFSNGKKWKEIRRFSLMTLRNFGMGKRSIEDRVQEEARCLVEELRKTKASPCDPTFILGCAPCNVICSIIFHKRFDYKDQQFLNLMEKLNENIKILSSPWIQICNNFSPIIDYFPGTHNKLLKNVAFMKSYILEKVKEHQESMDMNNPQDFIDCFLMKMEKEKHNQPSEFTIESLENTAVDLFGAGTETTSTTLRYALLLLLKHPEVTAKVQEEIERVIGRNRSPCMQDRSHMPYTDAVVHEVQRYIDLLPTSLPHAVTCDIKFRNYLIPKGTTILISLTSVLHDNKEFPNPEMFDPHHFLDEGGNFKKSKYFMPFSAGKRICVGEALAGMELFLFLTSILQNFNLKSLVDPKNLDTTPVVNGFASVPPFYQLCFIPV

| Compound | pIC50 [1] | metabolised at 0.5 h, 5 µM [2] [%] | MRT [3] [h] | pIC50 [4] | AUC(0-inf) [5] [ng·h/mL] | Stability [6] | clearance [7] [mL/min/kg] | Papp B→A at 12.5 µM [8] [×10⁻⁶ cm/s] | Cmax [9] [ng/mL] | metabolised at 0.5 h, 5 µM [10] [%] | bioavailability [12] [%] | Papp A→B at 12.5 µM [13] [×10⁻⁶ cm/s] | AUC(0-inf) [14] [ng·h/mL] | Vd [15] [L/kg] | half-life [16] [h] | Cmax [17] [ng/mL] | further results |
| --- | --- | --- | --- | --- | --- | --- | --- | --- | --- | --- | --- | --- | --- | --- | --- | --- | --- |
| Cc1nnc(-c2ccc(C)c(-c3ccc4c(c3)NC(=O)C4(C)C)c2)[nH]1 | 7.06 | – | – | – | – | – | – | – | – | – | – | – | – | – | – | – | – |
| Cc1ccc2c(NC3CC3)noc2c1-c1ccc2c(c1)NC(=O)C21CCOCC1 | 9.80 | 26 | 4.6 | 8.08 | 5270 | Stable | 3.2 | 16 | 1480 | 18 | 6 | 26 | 3370 | 0.8 | 2.9 | 479 | pIC50 [11]: 4.31 |
| Cc1ncc(-c2ccc(C)c(-c3ccc4c(c3)NC(=O)C43CCOCC3)c2)[nH]1 | 6.06 | – | – | – | – | – | – | – | – | – | – | – | – | – | – | – | Stability [18]: Stable; Stability [19]: Stable |
| Cc1ccc2c(NC3CC3)noc2c1-c1ccc2c(c1)NC(=O)C21CCC(F)(F)CC1 | – | 32 | – | 7.97 | – | Stable | – | 4 | – | 25 | – | 10 | – | – | – | – | Activity [20]: 56% |
| Cc1nnc(-c2ccc(C)c(-c3ccc4c(c3)NC(=O)C43CCOCC3)c2)[nH]1 | 8.12 | < 5 | 4 | 7.03 | 4060 | Stable | 4.2 | 27 | 1720 | 23 | 29 | 18 | 11700 | 1 | 3.1 | 1100 | inhibition at 10 µM [21]: 49%; inhibition [22]: > 50%; pIC50 [23]: 5.11; pIC50 [24]: 5.00; inhibition [25]: Dose-dependent effect; ED50 ([25]; po): 0.69 mg/kg; pIC50 [26]: < 4.60; pIC50 [27]: < 4.60; Stability [18]: Stable; inhibition [28]: > 50%; Activity [20]: 48%; pIC50 [29]: < 4.60; Stability [19]: Stable; pIC50 [30]: 5.80; pIC50 [31]: < 4.60; pIC50 [32]: < 4.60; inhibition [33]: > 50% |
| Cc1nnc(-c2ccc(C)c(-c3ccc4c(c3)NC(=O)C43CCN(S(C)(=O)=O)CC3)c2)[nH]1 | – | 6 | 1.8 | 7.30 | 1030 | Stable | 17.2 | 45 | 1300 | < 5 | 13 | 2 | 1370 | 1.75 | 3.8 | 632 | pIC50 [11]: 4.00 |
| Cc1ccc2c(N)noc2c1-c1ccc2c(c1)NC(=O)C21CCOCC1 | 8.30 | 3 | 2.5 | 6.84 | 1230 | Stable | 13.8 | 16 | 752 | 9 | 8 | 28 | 961 | 2 | 1.9 | 141 | Activity [20]: 16% |
| O=C1Nc2cc(-c3cccc4c(NC5CC5)noc34)c(Cl)cc2C12CCCC2 | – | – | – | 6.36 | – | – | – | – | – | – | – | – | – | – | – | – | – |
| Cc1ccn2c(N)nnc2c1-c1ccc2c(c1)NC(=O)C21CCCC1 | 7.47 | – | – | 5.68 | – | – | – | – | – | – | – | – | – | – | – | – | – |
| Cc1nnc(-c2ccc(C)c(-c3ccc4c(c3)NC(=O)C43CCCC3)c2)[nH]1 | 8.13 | 13 | – | 6.90 | – | Stable | – | – | – | 15 | – | – | – | – | – | – | Activity [34]: 53%; Stability [18]: Stable; Stability [19]: Stable |
| Cc1ccc2c(N)noc2c1-c1ccc2c(c1)NC(=O)C21CCC(F)(F)CC1 | 8.92 | – | – | 6.86 | – | – | – | – | – | – | – | – | – | – | – | – | – |
